Marks after values point to notes of the source that are not given here.

Data set [1] is described as follows: LSZ102 clinical pharmacokinetics. Format: in vivo, human.
Data set [2] has as its system ER-positive breast cancer. Kind of data set: Investigator-assessed clinical response. Format: in vivo, human. An outline of the steps:
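Local investigator assessed response per RECIST v1.1 in all participants receiving ≥1 dose. ORR = confirmed CR+PR. CBR = CR+PR plus SD or non-CR/non-PD maintained ≥24 weeks. PFS was estimated by Kaplan–Meier. Data were grouped by total daily dose, pooling fed, fasted and food-independent dosing.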

The subject of data set [3] is adults with ER-positive breast cancer. Description: Dose-limiting toxicities in the first 28-day treatment cycle. It is filed as in vivo, human.
Another data set relates to ER protein. Description: Paired biopsy ER protein by IHC. As to conditions: cycle 1 day 15, single agent. Format: in vivo, human.
For data set [4] the following is noted: cited from earlier work.
Data set [5] relates to adults with ER-positive breast cancer. Description: Adverse events, serious AEs, deaths, discontinuations. It is filed as in vivo, human. The gist of the method:
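Open-label phase I/Ib escalation in adults with ER-positive advanced breast cancer. Oral test compound was given once or twice daily, alone or with one of two partner agents, in continuous 28-day cycles. AEs were defined and graded per CTCAE v4.03. The safety set was treated participants with ≥1 valid postbaseline safety assessment. Fed/fasted data were pooled.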

As for `CC(F)(F)c1cc(F)ccc1-c1sc2cc(O)ccc2c1Oc1ccc(/C=C/C(=O)O)cc1` [LSZ102], the “Time to Cmax” value in data set [1] (discussion summary) was “approximately 2 hours”. In addition, in data set [1] (fasted conditions), the “Median time to maximum concentration (Cmax)” value lay within 2 to 3 h. Also, the “Discontinuations from study treatment: Progressive disease, n (%)” value in data set [2] (human, in vivo) was 71 (91.0) n (%). Moreover, the “Clinical benefit rate (CBR)” value in data set [2] (whole arm) came to 7.8%. The “Objective response rate (ORR)” value in data set [2] (whole arm) stood at 1.3%. The “DLT: ALT increased, participants” value in data set [3] (450 mg QD) was 1^b. Besides, the “DLT: AST increased, participants” value in data set [3] (450 mg QD) is listed as 1^b. Also, in data set [3] (600 mg QD), the “DLT: Vomiting, participants” value was found to be 1. The “DLT: Diarrhea, participants” value in data set [3] (900 mg QD) is 2. In data set [3] (first 28-day cycle, whole arm), the “DLTs, participants” value is on record as 5%. Moreover, the “Recommended dose for expansion: LSZ102 dose” value in data set [3] (in vivo) is listed as 450 mg once daily. Also, the “Participants with ≥ 1 DLT, n (%)” value is reported as 0 n (%) in data set [3] (total daily dose 200 mg, QD (n = 4)); 0 n (%) in data set [3] (total daily dose 400 mg, BID (n = 3)); 0 n (%) in data set [3] (total daily dose 400 mg, QD (n = 6)); 0 n (%) in data set [3] (total daily dose 450 mg, BID (n = 5)); 1 (3.6) n (%) in data set [3] (total daily dose 600 mg (n = 28), QD (n = 23)); 0 n (%) in data set [3] (total daily dose 600 mg, BID (n = 5)). Besides, the “Participants with ≥ 1 DLT, n (%)” value in data set [3] (total daily dose 900 mg, QD (n = 6)) is 2 (33.3) n (%). Moreover, in the data set on ER protein, the “Biopsy ER H-score change from screening” value is recorded as “trend toward dose-dependent ER degradation”. In addition, in data set [4], the “Increase in LSZ102 exposure with a high-fat high-calorie meal” value is reported as around 2 fold. The “Discontinuations from study treatment: Adverse event, n (%)” value in data set [5] (in vivo) is listed as 2 (2.6) n (%). The “Discontinuations from study treatment: Death, n (%)” value in data set [5] (in vivo) is recorded as 0 n (%). For the same molecule, the “Deaths on treatment or within 30 days from the last dose, number” value in data set [5] (whole arm) amounted to 5. In addition, in data set [5] (whole arm), the “Participants with treatment-related serious AEs, number” value is on record as 1.

The record behind these values is PMC9401512 (Clinical Cancer Research, 2021).
